Laboratory results published in ChEMBL document CHEMBL3632461 (J Med Chem, 2015).

Columns and labels:
[1] = Elimination half life in Beagle dog at 1 mg/kg, iv and 3 or 5 mg/kg, po; type: ADME, organism-based, Canis lupus familiaris; conditions: in vivo, read-out: beta t1/2 (converted)
Outline: (§1)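 Male CD-1 mice (25−35 g), cannulated Wistar-Han rats (250 g), beagle dogs (12 kg) and cynomolgus monkeys (7 kg), fasted overnight and fed 1.0 or 2.0 h after dosing. iv 1 mg/kg in saline or 12% sulfobutyl ether β-cyclodextrin; po 3 or 5 mg/kg in 0.5% methylcellulose. Parameters calculated from plasma concentration−time data; mean ± SD for n = 3, individual values for n = 2.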

[2] = Plasma clearance in Wistar rat at 1 mg/kg, iv and 3 or 5 mg/kg, po; type: ADME, organism-based; outline: as §1
[3] = Lipophilicity, log D of the compound at pH 7.4 by shake-flask method; type: physicochemical; conditions: buffer
[4] = molecular target: T1, Thyroid peroxidase (Homo sapiens) (UniProt P07202); assay: Inhibition of TPO (unknown origin) using Amplex Red as substrate assessed as formation of resorufin by measuring ratio of Kinact to Ki measured every 20 secs by spectrophotometric analysis
T1 sequence (whole entry): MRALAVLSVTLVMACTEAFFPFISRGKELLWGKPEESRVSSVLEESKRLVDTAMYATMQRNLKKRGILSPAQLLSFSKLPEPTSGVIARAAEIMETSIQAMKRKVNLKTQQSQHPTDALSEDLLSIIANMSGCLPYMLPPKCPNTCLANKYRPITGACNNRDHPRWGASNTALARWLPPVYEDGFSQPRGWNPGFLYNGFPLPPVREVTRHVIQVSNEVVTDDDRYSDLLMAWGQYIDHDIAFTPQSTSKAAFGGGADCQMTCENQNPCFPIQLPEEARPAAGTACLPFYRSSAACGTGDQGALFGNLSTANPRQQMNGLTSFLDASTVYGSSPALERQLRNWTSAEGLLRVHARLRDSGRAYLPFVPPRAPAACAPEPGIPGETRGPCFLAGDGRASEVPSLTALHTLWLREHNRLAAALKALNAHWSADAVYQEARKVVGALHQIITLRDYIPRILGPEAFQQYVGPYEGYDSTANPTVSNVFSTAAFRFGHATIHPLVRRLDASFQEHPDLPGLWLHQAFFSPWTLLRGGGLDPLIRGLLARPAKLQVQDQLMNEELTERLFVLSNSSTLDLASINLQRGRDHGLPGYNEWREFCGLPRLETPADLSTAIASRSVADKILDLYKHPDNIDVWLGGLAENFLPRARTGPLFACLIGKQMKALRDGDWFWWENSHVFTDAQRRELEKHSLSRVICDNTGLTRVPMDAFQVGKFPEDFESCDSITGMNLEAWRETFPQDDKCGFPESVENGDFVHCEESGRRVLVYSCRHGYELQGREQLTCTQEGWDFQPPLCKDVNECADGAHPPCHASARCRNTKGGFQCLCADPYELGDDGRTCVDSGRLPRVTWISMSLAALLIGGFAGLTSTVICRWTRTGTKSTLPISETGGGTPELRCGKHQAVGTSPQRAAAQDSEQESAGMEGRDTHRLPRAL
Outline: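 Amplex Red oxidation to resorufin in 50 mM sodium phosphate pH 7.4, 150 mM NaCl, 1 mM DTPA, 2 μM H2O2, 30 μM Amplex Red, 2% DMSO. Reaction started by adding TPO. Background rate measured with bovine catalase added and subtracted. Fluorescence (ex 530/em 580) read every 20 s at room temperature. kinact/KI taken from initial rates over the first 300 s. Geometric mean of at least two experiments.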

[5] = Plasma clearance in Beagle dog at 1 mg/kg, iv and 3 or 5 mg/kg, po; type: ADME, organism-based, Canis lupus familiaris; outline: as §1
[6] = Volume of distribution at steady state in Beagle dog at 1 mg/kg, iv and 3 or 5 mg/kg, po; type: ADME, organism-based, Canis lupus familiaris; conditions: in vivo, read-out: Vdss
Outline: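 Male mice, rats, dogs and cynomolgus monkeys, fasted overnight, fed after dosing. Intravenous dose 1 mg/kg in saline or 12% sulfobutyl ether β-cyclodextrin; oral arm 3 or 5 mg/kg in 0.5% methylcellulose. Steady-state volume derived from plasma concentration−time data; mean ± SD for n = 3, individual values for n = 2.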

[7] = Tmax in Wistar rat at 3 or 5 mg/kg, po; type: ADME, organism-based; conditions: in vivo
Outline: (§2)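 Male animals (CD-1 mice 25−35 g, cannulated Wistar-Han rats 250 g, beagle dogs 12 kg, cynomolgus monkeys 7 kg), fasted overnight and fed 1.0 or 2.0 h after dosing, water ad libitum. Oral dose 3 or 5 mg/kg in 0.5% methylcellulose. Parameters calculated from plasma concentration−time data; mean ± SD for n = 3, individual values for n = 2.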

[8] = Tmax in Beagle dog at 3 or 5 mg/kg, po; type: ADME, organism-based, Canis lupus familiaris; conditions: in vivo; outline: as §2
[9] = Oral bioavailability in Wistar rat at 3 or 5 mg/kg; type: ADME, organism-based; conditions: in vivo
Outline: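 Male CD-1 mice, Wistar-Han rats, beagle dogs and cynomolgus monkeys, fasted overnight and fed after dosing. Given po at 3 or 5 mg/kg in 0.5% methylcellulose, with an iv reference dose of 1 mg/kg. Bioavailability derived from plasma concentration−time data; mean ± SD (n = 3) or individual values (n = 2).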

Liver microsome = assay: Intrinsic apparent clearance in human liver microsomes; type: ADME
Outline: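 Stability incubations in NADPH-supplemented human liver microsomes or cryopreserved human hepatocytes. Total apparent intrinsic clearance scaled from the in vitro half-life; microsomes reported per mg protein, hepatocytes per 10⁶ cells.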

[10] = Fraction unbound in human plasma by equilibrium dialysis method; type: ADME, cell-free
Outline: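 Fraction unbound in human plasma measured by equilibrium dialysis; mean of three individual determinations.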

Compound | half-life [1] | clearance [2] | logD [3] | log(ratio) [4] | clearance [5] | Vd [6] | Tmax [7] | Tmax [8] | bioavailability [9] | CLH(app) (Liver microsome) | fraction unbound [10]
COc1ccc(-c2cc(=O)[nH]c(=S)n2CCN)c(OC)c1 | 5.7 h | 70.3 mL/min/kg | -0.17 | < 0.5 | 13.4 mL/min/kg | 3.66 L/kg | 0.38 h | 1.3 h | 91% | 8.8 µL/min/mg | 0.7
COc1ccc(Cl)cc1-c1cc(=O)[nH]c(=S)n1CC(N)=O [PF-06282999] | 2.2 h | 41.8 mL/min/kg | 0.81 | – | 3.39 mL/min/kg | 0.54 L/kg | 0.78 h | 0.7 h | 86% | < 8 µL/min/mg | –
COc1ccc(OC)c(-c2cc(=O)[nH]c(=S)n2CC(N)=O)c1 | 2.8 h | 37.6 mL/min/kg | 0.34 | < 0.5 | 7.07 mL/min/kg | 1.03 L/kg | 0.67 h | 0.63 h | 61% | < 8 µL/min/mg | 0.6
COc1ccc(-c2cc(=O)[nH]c(=S)n2CC(N)=O)c(OC)c1 | 3.4 h | 35.1 mL/min/kg | 0.59 | < 0.5 | 1.31 mL/min/kg | 0.3 L/kg | 0.5 h | 1.5 h | 76% | < 8 µL/min/mg | 0.5
COc1ccc(-c2cc(=O)[nH]c(=S)n2CCO)c(OC)c1 | 5.3 h | 59.3 mL/min/kg | 1.1 | < 0.5 | 11.9 mL/min/kg | 1.33 L/kg | 1.3 h | 1.17 h | 8% | < 8 µL/min/mg | 0.5
